Laboratory results published in ChEMBL document CHEMBL1147115 (2007).
In brackets after ≈: the same amount, converted by molar mass.

How the values were obtained:
Escherichia coli [1] = test: Antimicrobial activity against ESBL producing Escherichia coli 243 isolate; type: functional
Escherichia coli [2] = test: Antimicrobial activity against ESBL producing Escherichia coli 321 isolate infected thigh infection model ICR mouse; type: functional, Thigh muscle
Summary of the method: (§1)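 Female ICR mice (~25 g) were made neutropenic with cyclophosphamide ip (150 and 100 mg/kg, days −4 and −1) and renally impaired with uranyl nitrate 5 mg/kg ip (day −3). Each thigh got 0.1 ml of 10^5 CFU/ml (or 10^7 for high inoculum) im 2 h pre-therapy. Human-simulated regimens were given sc, three mice per group, for 24 h. Efficacy was the log10 CFU/thigh change versus 0-h controls.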

Klebsiella pneumoniae [3] = test: Antimicrobial activity against ESBL producing Klebsiella pneumoniae 270 isolate infected thigh infection model ICR mouse; type: functional, Thigh muscle; summary of the method: as §1
Klebsiella pneumoniae [4] = test: Antimicrobial activity against ESBL producing Klebsiella pneumoniae 263 isolate; type: functional
Klebsiella pneumoniae [5] = test: Bacteriostasis activity against ESBL producing Klebsiella pneumonia 262 isolate at up to 1.5 ug/ml; type: functional
Klebsiella pneumoniae [6] = test: Antimicrobial activity against ESBL producing Klebsiella pneumoniae 265 isolate infected thigh infection model ICR mouse; type: functional, Thigh muscle; summary of the method: as §1
Escherichia coli [7] = test: Antimicrobial activity against ESBL producing Escherichia coli 285 isolate; type: functional
Escherichia coli [8] = test: Antimicrobial activity against ESBL producing Escherichia coli 315 isolate infected thigh infection model ICR mouse; type: functional, Thigh muscle; summary of the method: as §1
Escherichia coli [9] = test: Antimicrobial activity against Escherichia coli ATCC 25922 isolate infected thigh infection model ICR mouse; type: functional, Thigh muscle; summary of the method: as §1
Escherichia coli [10] = test: Antimicrobial activity against ESBL producing Escherichia coli 320 isolate; type: functional
Klebsiella pneumoniae [11] = test: Antimicrobial activity against ESBL producing Klebsiella pneumoniae 230 isolate infected thigh infection model ICR mouse; type: functional, Thigh muscle; summary of the method: as §1
Klebsiella pneumoniae [12] = test: Antimicrobial activity against ESBL producing Klebsiella pneumoniae 60 isolate infected thigh infection model ICR mouse; type: functional, Thigh muscle; summary of the method: as §1
Escherichia coli [13] = test: Antimicrobial activity against ESBL producing Escherichia coli 311 isolate infected thigh infection model ICR mouse; type: functional, Thigh muscle; summary of the method: as §1
Klebsiella pneumoniae [14] = test: Antimicrobial activity against ESBL producing Klebsiella pneumoniae 256 isolate; type: functional
Escherichia coli [15] = test: Antimicrobial activity against ESBL producing Escherichia coli 133 isolate; type: functional
Klebsiella pneumoniae [16] = test: Antimicrobial activity against ESBL producing Klebsiella pneumoniae 258 isolate; type: functional
Klebsiella pneumoniae [17] = test: Antimicrobial activity against ESBL producing Klebsiella pneumoniae 260 isolate; type: functional
Klebsiella pneumoniae [18] = test: Antimicrobial activity against ESBL producing Klebsiella pneumoniae 264 isolate; type: functional
Klebsiella pneumoniae [19] = test: Antimicrobial activity against ESBL producing Klebsiella pneumoniae 266 isolate; type: functional
Klebsiella pneumoniae [20] = test: Antimicrobial activity against ESBL producing Klebsiella pneumoniae 266 isolate infected thigh infection model ICR mouse; type: functional, Thigh muscle; summary of the method: as §1
Klebsiella pneumoniae [21] = test: Antimicrobial activity against ESBL producing Klebsiella pneumoniae 255 isolate; type: functional
Escherichia coli [22] = test: Antimicrobial activity against ESBL producing Escherichia coli 130 isolate infected thigh infection model ICR mouse; type: functional, Thigh muscle; summary of the method: as §1
Escherichia coli [23] = test: Antimicrobial activity against ESBL producing Escherichia coli 133 isolate infected thigh infection model ICR mouse; type: functional, Thigh muscle; summary of the method: as §1
Klebsiella pneumoniae [24] = test: Antimicrobial activity against ESBL producing Klebsiella pneumoniae 254 isolate; type: functional
Escherichia coli [25] = test: Antimicrobial activity against ESBL producing Escherichia coli 118 isolate; type: functional
Escherichia coli [26] = test: Antimicrobial activity against ESBL producing Escherichia coli 285 isolate infected thigh infection model ICR mouse; type: functional, Thigh muscle; summary of the method: as §1
Klebsiella pneumoniae [27] = test: Antimicrobial activity against ESBL producing Klebsiella pneumoniae 101 isolate; type: functional
Klebsiella pneumoniae [28] = test: Antimicrobial activity against ESBL producing Klebsiella pneumoniae 261 isolate; type: functional
Escherichia coli [29] = test: Antimicrobial activity against ESBL producing Escherichia coli 322 isolate infected thigh infection model ICR mouse; type: functional, Thigh muscle; summary of the method: as §1
Klebsiella pneumoniae [30] = test: Antimicrobial activity against ESBL producing Klebsiella pneumoniae 262 isolate; type: functional
Escherichia coli [31] = test: Antimicrobial activity against ESBL producing Escherichia coli 321 isolate; type: functional
Escherichia coli [32] = test: Antimicrobial activity against Escherichia coli 120 isolate; type: functional
Klebsiella pneumoniae [33] = test: Antimicrobial activity against ESBL producing Klebsiella pneumoniae 270 isolate; type: functional
Klebsiella pneumoniae [34] = test: Antimicrobial activity against ESBL producing Klebsiella pneumoniae 260 isolate infected thigh infection model ICR mouse; type: functional, Thigh muscle; summary of the method: as §1
Klebsiella pneumoniae [35] = test: Antimicrobial activity against ESBL producing Klebsiella pneumoniae 101 isolate infected thigh infection model ICR mouse; type: functional, Thigh muscle; summary of the method: as §1
Klebsiella pneumoniae [36] = test: Antimicrobial activity against ESBL producing Klebsiella pneumoniae 258 isolate infected thigh infection model ICR mouse; type: functional, Thigh muscle; summary of the method: as §1
Klebsiella pneumoniae [37] = test: Antimicrobial activity against ESBL producing Klebsiella pneumoniae 225 isolate infected thigh infection model ICR mouse; type: functional, Thigh muscle; summary of the method: as §1
Klebsiella pneumoniae [38] = test: Antimicrobial activity against ESBL producing Klebsiella pneumoniae 257 isolate; type: functional
Escherichia coli [39] = test: Antimicrobial activity against ESBL producing Escherichia coli 318 isolate infected thigh infection model ICR mouse; type: functional, Thigh muscle; summary of the method: as §1
Escherichia coli [40] = test: Antimicrobial activity against Escherichia coli ATCC 25922 isolate; type: functional
Klebsiella pneumoniae [41] = test: Antimicrobial activity against ESBL producing Klebsiella pneumoniae 225 isolate; type: functional
Escherichia coli [42] = test: Antimicrobial activity against ESBL producing Escherichia coli 312 isolate infected thigh infection model ICR mouse; type: functional, Thigh muscle; summary of the method: as §1
Klebsiella pneumoniae [43] = test: Antimicrobial activity against ESBL producing Klebsiella pneumoniae 255 isolate infected thigh infection model ICR mouse; type: functional, Thigh muscle; summary of the method: as §1
Escherichia coli [44] = test: Antimicrobial activity against ESBL producing Escherichia coli 311 isolate; type: functional
Escherichia coli [45] = test: Antimicrobial activity against ESBL producing Escherichia coli 310 isolate; type: functional
Klebsiella pneumoniae [46] = test: Antimicrobial activity against ESBL producing Klebsiella pneumoniae 259 isolate; type: functional
Escherichia coli [47] = test: Antimicrobial activity against ESBL producing Escherichia coli 322 isolate; type: functional
Klebsiella pneumoniae [48] = test: Antimicrobial activity against ESBL producing Klebsiella pneumoniae 268 isolate infected thigh infection model ICR mouse; type: functional, Thigh muscle; summary of the method: as §1
Klebsiella pneumoniae [49] = test: Activity against ESBL producing Klebsiella pneumonia 262 isolate at up to 4 ug/ml; type: functional
Klebsiella pneumoniae [50] = test: Antimicrobial activity against ESBL producing Klebsiella pneumoniae 268 isolate; type: functional
Klebsiella pneumoniae [51] = test: Antimicrobial activity against ESBL producing Klebsiella pneumoniae 230 isolate; type: functional
Escherichia coli [52] = test: Antimicrobial activity against ESBL producing Escherichia coli 243 isolate infected thigh infection model ICR mouse; type: functional, Thigh muscle; summary of the method: as §1
Escherichia coli [53] = test: Antimicrobial activity against ESBL producing Escherichia coli 310 isolate infected thigh infection model ICR mouse; type: functional, Thigh muscle; summary of the method: as §1
Klebsiella pneumoniae [54] = test: Antimicrobial activity against ESBL producing Klebsiella pneumoniae 256 isolate infected thigh infection model ICR mouse; type: functional, Thigh muscle; summary of the method: as §1
Escherichia coli [55] = test: Antimicrobial activity against Escherichia coli 120 isolate infected thigh infection model ICR mouse; type: functional, Thigh muscle; summary of the method: as §1
Escherichia coli [56] = test: Antimicrobial activity against ESBL producing Escherichia coli 130 isolate; type: functional
Klebsiella pneumoniae [57] = test: Antimicrobial activity against ESBL producing Klebsiella pneumoniae 257 isolate infected thigh infection model ICR mouse; type: functional, Thigh muscle; summary of the method: as §1
Klebsiella pneumoniae [58] = test: Antimicrobial activity against ESBL producing Klebsiella pneumoniae 259 isolate infected thigh infection model ICR mouse; type: functional, Thigh muscle; summary of the method: as §1
Klebsiella pneumoniae [59] = test: Antimicrobial activity against ESBL producing Klebsiella pneumoniae 254 isolate infected thigh infection model ICR mouse; type: functional, Thigh muscle; summary of the method: as §1
Klebsiella pneumoniae [60] = test: Antimicrobial activity against ESBL producing Klebsiella pneumoniae 262 isolate infected thigh infection model ICR mouse; type: functional, Thigh muscle; summary of the method: as §1
Escherichia coli [61] = test: Antimicrobial activity against ESBL producing Escherichia coli 320 isolate infected thigh infection model ICR mouse; type: functional, Thigh muscle; summary of the method: as §1
Klebsiella pneumoniae [62] = test: Antimicrobial activity against ESBL producing Klebsiella pneumoniae 265 isolate; type: functional
Klebsiella pneumoniae [63] = test: Antimicrobial activity against ESBL producing Klebsiella pneumoniae 264 isolate infected thigh infection model ICR mouse; type: functional, Thigh muscle; summary of the method: as §1
Klebsiella pneumoniae [64] = test: Antimicrobial activity against ESBL producing Klebsiella pneumoniae 261 isolate infected thigh infection model ICR mouse; type: functional, Thigh muscle; summary of the method: as §1
Escherichia coli [65] = test: Antimicrobial activity against ESBL producing Escherichia coli 315 isolate; type: functional
Escherichia coli [66] = test: Antimicrobial activity against ESBL producing Escherichia coli 312 isolate; type: functional
Klebsiella pneumoniae [67] = test: Antimicrobial activity against ESBL producing Klebsiella pneumoniae 263 isolate infected thigh infection model ICR mouse; type: functional, Thigh muscle; summary of the method: as §1
Klebsiella pneumoniae [68] = test: Antimicrobial activity against ESBL producing Klebsiella pneumoniae 60 isolate; type: functional

C[C@@H](O)[C@H]1C(=O)N2C(C(=O)O)=C(S[C@@H]3CN[C@H](C(=O)Nc4cccc(C(=O)O)c4)C3)[C@H](C)[C@H]12
MIC (Escherichia coli [1]): 0.064 µg/mL (≈ 0.135 µM)
fT>MIC (Escherichia coli [2]): 90%
fT>MIC (Klebsiella pneumoniae [3]): 40%
MIC (Klebsiella pneumoniae [4]): 8 µg/mL (≈ 16.8 µM)
MIC (Klebsiella pneumoniae [5]): 1.5 µg/mL (≈ 3.15 µM)
fT>MIC (Klebsiella pneumoniae [6]): 40%
MIC (Escherichia coli [7]): 0.023 µg/mL (≈ 0.0484 µM)
fT>MIC (Escherichia coli [8]): 77%
fT>MIC (Escherichia coli [9]): 93%
MIC (Escherichia coli [10]): 0.5 µg/mL (≈ 1.05 µM)
fT>MIC (Klebsiella pneumoniae [11]): 60%
fT>MIC (Klebsiella pneumoniae [12]): 90%
fT>MIC (Escherichia coli [13]): 10%
MIC (Klebsiella pneumoniae [14]): 32 µg/mL (≈ 67.3 µM)
MIC (Escherichia coli [15]): 1.5 µg/mL (≈ 3.15 µM)
MIC (Klebsiella pneumoniae [16]): 16 µg/mL (≈ 33.6 µM)
MIC (Klebsiella pneumoniae [17]): 1 µg/mL (≈ 2.1 µM)
MIC (Klebsiella pneumoniae [18]): 4 µg/mL (≈ 8.41 µM)
MIC (Klebsiella pneumoniae [19]): 8 µg/mL (≈ 16.8 µM)
fT>MIC (Klebsiella pneumoniae [20]): 0%
MIC (Klebsiella pneumoniae [21]): 2 µg/mL (≈ 4.21 µM)
fT>MIC (Escherichia coli [22]): 30%
fT>MIC (Escherichia coli [23]): 23%
MIC (Klebsiella pneumoniae [24]): 16 µg/mL (≈ 33.6 µM)
MIC (Escherichia coli [25]): 0.012 µg/mL (≈ 0.0252 µM)
fT>MIC (Escherichia coli [26]): 80%
MIC (Klebsiella pneumoniae [27]): 0.094 µg/mL (≈ 0.198 µM)
MIC (Klebsiella pneumoniae [28]): 128 µg/mL (≈ 269 µM)
fT>MIC (Escherichia coli [29]): 90%
MIC (Klebsiella pneumoniae [30]): 64 µg/mL (≈ 135 µM)
MIC (Escherichia coli [31]): 0.012 µg/mL (≈ 0.0252 µM)
MIC (Escherichia coli [32]): 0.03 µg/mL (≈ 0.0631 µM)
MIC (Klebsiella pneumoniae [33]): 0.5 µg/mL (≈ 1.05 µM)
fT>MIC (Klebsiella pneumoniae [34]): 30%
fT>MIC (Klebsiella pneumoniae [35]): 60%
fT>MIC (Klebsiella pneumoniae [36]): 0%
fT>MIC (Klebsiella pneumoniae [37]): 87%
MIC (Klebsiella pneumoniae [38]): 16 µg/mL (≈ 33.6 µM)
fT>MIC (Escherichia coli [39]): 90%
MIC (Escherichia coli [40]): 0.008 µg/mL (≈ 0.0168 µM)
MIC (Klebsiella pneumoniae [41]): 0.016 µg/mL (≈ 0.0336 µM)
fT>MIC (Escherichia coli [42]): 53%
fT>MIC (Klebsiella pneumoniae [43]): 20%
MIC (Escherichia coli [44]): 4 µg/mL (≈ 8.41 µM)
MIC (Escherichia coli [45]): 0.064 µg/mL (≈ 0.135 µM)
MIC (Klebsiella pneumoniae [46]): 16 µg/mL (≈ 33.6 µM)
MIC (Escherichia coli [47]): 0.012 µg/mL (≈ 0.0252 µM)
fT>MIC (Klebsiella pneumoniae [48]): 47%
MIC (Klebsiella pneumoniae [49]): 4 µg/mL (≈ 8.41 µM)
MIC (Klebsiella pneumoniae [50]): 0.25 µg/mL (≈ 0.526 µM)
MIC (Klebsiella pneumoniae [51]): 0.094 µg/mL (≈ 0.198 µM)
fT>MIC (Escherichia coli [52]): 67%
fT>MIC (Escherichia coli [53]): 67%
fT>MIC (Klebsiella pneumoniae [54]): 0%
fT>MIC (Escherichia coli [55]): 77%
MIC (Escherichia coli [56]): 1 µg/mL (≈ 2.1 µM)
fT>MIC (Klebsiella pneumoniae [57]): 0%
fT>MIC (Klebsiella pneumoniae [58]): 0%
fT>MIC (Klebsiella pneumoniae [59]): 0%
fT>MIC (Klebsiella pneumoniae [60]): 0%
fT>MIC (Escherichia coli [61]): 40%
MIC (Klebsiella pneumoniae [62]): 0.5 µg/mL (≈ 1.05 µM)
fT>MIC (Klebsiella pneumoniae [63]): 10%
fT>MIC (Klebsiella pneumoniae [64]): 0%
MIC (Escherichia coli [65]): 0.032 µg/mL (≈ 0.0673 µM)
MIC (Escherichia coli [66]): 0.19 µg/mL (≈ 0.4 µM)
fT>MIC (Klebsiella pneumoniae [67]): 0%
MIC (Klebsiella pneumoniae [68]): 0.012 µg/mL (≈ 0.0252 µM)
